CYP2C9 activ = activators of human CYP2C9; activation factor at 5 µM; P11712; recombinant CYP2C9, luciferin-H conversion, luminescence; hits give high values; factor 1 = untreated enzyme, 0 = blocked; 1.4% of 96,000 active; AID 1024;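 active = activation factor of 2 or more for CYP2C9 at a 5 µM dose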;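 also: 0 = sulfaphenazole-blocked wells and 1 = vehicle-only wells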
CYP2C19 inh = blocks human cytochrome P450 2C19. CYP2C19 Supersomes, luciferin-H EGE luminescence, 30 min. inhibition, % at 5 µM. 21% of 96,000 active. AID 778;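 active = CYP2C19 inhibition above a set limit at 5 µM in the primary screen, cut at about 50% in these data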;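 also: plate controls were negative control wells for no effect and 2.5 mM tranylcypromine positive control for full effect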
Target sequence (P33261 whole entry, looked up): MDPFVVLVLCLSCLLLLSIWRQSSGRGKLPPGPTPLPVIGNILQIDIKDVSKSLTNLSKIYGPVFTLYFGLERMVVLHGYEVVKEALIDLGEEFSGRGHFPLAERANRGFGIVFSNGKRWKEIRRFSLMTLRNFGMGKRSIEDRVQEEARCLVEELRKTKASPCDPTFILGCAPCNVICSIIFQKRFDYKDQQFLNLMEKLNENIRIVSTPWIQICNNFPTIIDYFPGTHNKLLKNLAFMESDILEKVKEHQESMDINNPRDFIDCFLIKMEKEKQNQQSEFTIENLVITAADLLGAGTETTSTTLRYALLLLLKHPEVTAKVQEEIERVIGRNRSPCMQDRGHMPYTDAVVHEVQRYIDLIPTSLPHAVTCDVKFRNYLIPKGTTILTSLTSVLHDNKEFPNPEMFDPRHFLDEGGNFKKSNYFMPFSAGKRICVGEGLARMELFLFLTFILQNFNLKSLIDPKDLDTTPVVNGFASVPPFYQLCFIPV
CYP2C19 activ = cytochrome P450 2C19 (human) activation. recombinant CYP2C19, luciferin-H EGE luminescence; hits give high values; 0 = fully inhibited enzyme, 1 = untreated enzyme. activation factor at 5 µM. 96,000 tested, under 10 active. AID 1025;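 active = activation factor of at least 2 at 5 µM in the primary screen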;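 also: 0 = wells with 2.5 mM tranylcypromine and 1 = vehicle-only wells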
Rev-RRE block = HIV Rev-RRE protein-RNA interaction inhibition; P05866; Rev peptide-RRE RNA binding, FRET; inhibition, % at 8 µM; 0.79% of 97,000 active; AID 704;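 active = inhibition above the screen-wide mean plus 3 SD, cut at about 35% in these data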;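 also: 0% = median DMSO wells and 100% = median Neomycin B control wells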
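assay system = Cy5-tagged RRE RNA duplex with fluorescein-tagged Rev peptide | incubation = 5 + 15 min at 25 °C | also added = labelled Rev peptide | measure = % inhibition of FRET ratio versus controls | benchmarks = DMSO wells as 0% and neomycin B wells as 100% inhibition | measured by = FRET fluorescence readout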
Cav32 inh = blocks human Cav3.2 T-type calcium channel. B-score at 10 µM. Cav3.2-expressing cells, Fluo-4 calcium fluorescence FDSS; hits give low values. 4% of 100,000 active. AID 449739. O95180;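 active = single-dose well whose peak fluorescence ratio is a statistical outlier from its plate by either plate-standardised score or position-corrected B-score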
CYP2C9 inh = human CYP2C9 inhibition; P11712; CYP2C9 Supersomes, luciferin-H conversion, luminescence; inhibition, % at 5 µM; 20% of 96,000 active; AID 777;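 active = blocking of liver enzyme CYP2C9 beyond about 50% at 5 µM, limit read from the data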
Numbers without * were called inactive; . = no result given. An excerpt weighted towards active compounds, which were near 27% of everything screened.

SMILES | CYP2C9 activ | CYP2C19 inh | CYP2C19 activ | Rev-RRE block | Cav32 inh | CYP2C9 inh
Cc1cccc2cc(COC(=O)C(C)C)c(=O)[nH]c12 | 1.1 | 12 | 0.9 | -1 | -0.33 | -5
COc1ccc(CSc2nc(C)cc(=O)[nH]2)cc1Br | 0.6 | 71* | 0.3 | 5 | -1.3 | 42
Cc1ccc2c(n1)CC(C)(C)C/C2=N\O | . | . | . | 4 | 1.2 | .
CC1=C(C(=O)OCc2ccccc2)C(c2ccc(-c3ccccc3)cc2)NC(=O)N1CCCCCC(=O)O (stereo unspecified) | . | . | . | . | -2.4 | .
Cc1ccc(Cl)cc1N1CCN(Cc2nnnn2Cc2ccco2)CC1 | 0.1 | 77* | 0.2 | 5 | -6.7* | 93*
CCOC(=O)CSc1nnc(CNC(=O)Cc2ccccc2)n1C | 1.1 | -12 | 1.1 | 5 | 0.65 | -12
CCOC(=O)C(CC)Sc1nc2c(c(=O)[nH]c(=O)n2C)n1CCc1ccccc1 (stereo unspecified) | 0.2 | 60* | 0.4 | 6 | 1.2 | 78*
O=C(Nc1ccccc1-c1nc2ccccc2[nH]1)c1ccc(S(=O)(=O)N2CCCCC2)cc1 | 0.9 | 4 | 1 | -2 | 0.16 | 9
CCc1nc(N)c(C#N)c(-c2ccc(O)c(OC)c2)c1C | 1 | 53* | 0.5 | -3 | 0.06 | -5
Cc1cc(C)n(-c2nc(Nc3ccccc3)nc(-n3nc(C)cc3C)n2)n1 | 0.9 | 29 | 0.7 | 5 | 0.46 | 11
S=C(NCCSCc1ccc(Cl)cc1Cl)Nc1ccccc1 | 2.3* | 52* | 0.5 | 2 | -3.4 | -131
Cc1cccc(NC(=O)C2NC(=O)CC2c2ccccc2)c1C (stereo unspecified) | 0.8 | 58* | 0.4 | -2 | -0.047 | 16
CCn1nnc(-c2ccccc2NS(=O)(=O)c2ccc(C(=O)OC)cc2)n1 | 0.3 | 98* | 0 | 9 | -1.9 | 73*
Cc1ccc(OCCN2CCCCCC2)c(C)c1 | 0.8 | 58* | 0.4 | 10 | -0.48 | 15
CCC(C)N1CC23C=CC(O2)C(C(=O)OCc2ccccc2)C3C1=O (stereo unspecified) | 0.5 | -5 | 1.1 | 3 | 0.55 | 47
Cc1noc(C)c1CSc1nc2ccccc2nc1NS(=O)(=O)c1ccc(Cl)cc1 | 0.1 | 4 | 1 | 4 | -8.1* | 87*
COc1cc(C2SCC(=O)N2CCCN(C)C)cc(OC)c1OC (stereo unspecified) | 0.9 | -17 | 1.2 | 7 | 1.6 | 5
CN1c2ccccc2N(C)C1c1ccc2c(c1)OCO2 | 1 | 5 | 0.9 | -1 | 0.13 | -2
CCCCn1c(-c2cccs2)nc2nc3ccccc3nc21 | 0.6 | 28 | 0.7 | 18 | -0.24 | 44
Cc1ccc(C)c(OCC(=O)Nc2nonc2NC(=O)COc2cc(C)ccc2C)c1 | 0.2 | 15 | 0.8 | -1 | -1.7 | 77*
N=c1c(C(=O)NCc2ccco2)cc2c(=O)n3ccccc3nc2n1CCc1ccccc1 | 0.8 | 18 | 0.8 | 6 | -2.1 | 17
COc1cc(NC(=O)CN2CCN(S(=O)(=O)c3ccc(C(C)C)cc3)CC2)cc(OC)c1 | 0.7 | 74* | 0.3 | 7 | -4.2* | 30
COc1cc(-c2c(C#N)c(N)nc3c2CCCC3)cc(OC)c1OC | . | . | . | 11 | -0.71 | .
CN(Cc1ccccc1)c1nc2c(c(=O)[nH]c(=O)n2C)n1CCOc1ccccc1 | 0.5 | 34 | 0.7 | 3 | -4.8* | 54*
C#CCNC(=O)C1=C[C@@H](c2ccc(C(F)(F)F)cc2)[C@H](CCCO)[C@@H](OCC)O1 | . | . | . | . | -0.34 | .
SMILES | CYP2C9 activ | CYP2C19 inh | CYP2C19 activ | Rev-RRE block | Cav32 inh | CYP2C9 inh
O=C(N/N=C\c1cc(Br)cs1)C1COc2ccccc2O1 (stereo unspecified) | 0.9 | 10 | 0.9 | 6 | -1.4 | 13
O=C(Nc1ccc(OC(F)(F)C(F)F)c(NC(=O)c2ccc(F)cc2)c1)c1ccc(F)cc1 | . | . | . | 6 | -0.26 | .
CSc1ccccc1-c1nnc(-c2ccccc2)o1 | 2.4* | 3 | 1 | -1 | . | -136
CC/C(CC(C)(C)c1ccccc1)=N\O | 0.8 | 79* | 0.2 | 7 | 0.72 | 25
O=C(Cn1cnc2ccc(Cl)cc2c1=O)c1cccs1 | 0.7 | 54* | 0.5 | 3 | 0.051 | 32
O=C(O)C1C2CCC(O2)C1C(=O)Nc1cnn(Cc2ccccc2)c1 (stereo unspecified) | 0.8 | 83* | 0.2 | 4 | -0.34 | 20
